A short description of this series: Toxicity liver stage against HepG2, at 10uM. Also on record: test concentration 10 uM, cell line HepG2-A16-CD81EGFP. Particulars: human, HepG2-A16-CD81EGFP cells; read-out: INHIBITION
It is filed as cell-based. In short, it runs like this:
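Uninfected HepG2-A16-CD81EGFP cells, 3 × 10^3 per well, 1536-well, plated on prespotted compound at 10 μM final, parasite-free screening media added to match infected plates; puromycin 10 μM positive, DMSO 0.5% negative; run in parallel with 48 h PbLuc assay at 37 °C, 5% CO2; viability by CellTiter-Glo luminescence, normalized to controls.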

Turning to `CCCC1(CO)CCCN(Cc2ncccn2)C1` (stereo unspecified), the cytotoxicity at 10 µM is -1.89%. As for `Cc1cnn(CC2CCCN2Cc2nnc(C)o2)c1` (stereo unspecified), the cytotoxicity at 10 µM was -11.2%.

For the molecule `Cc1ccc(-c2nc(CNC3CCc4ncnn4C3)co2)c(C)c1` (stereo unspecified), the cytotoxicity at 10 µM is -9.5%. With `Cc1nccn1-c1ccc(CNS(=O)(=O)N2CCCC(C)C2)cn1` (stereo unspecified) the figure was 5.39%. Next, `CC(C)(CNc1cn[nH]c(=O)c1Cl)c1ccc2c(c1)OCCO2`: 2%; `CCOCCN(CCOCC)c1nc(C)nc2sccc12`: -126%; `NS(=O)(=O)NCc1cc(-c2ccc(C(F)(F)F)cc2)n[nH]1`: -6.11%. On to `Cc1ccc(NC2CCN(C(=O)c3ccoc3C)CC2)nn1`, for which the cytotoxicity at 10 µM was -12.7%.

In the case of `Cn1nc(C(C)(C)C)cc1NC(=O)Cn1ccnc1`, the cytotoxicity at 10 µM came to 1.5%. As to `CC(C)CC(=O)N1Cc2ccccc2CC1C(=O)Nc1nncs1` (stereo unspecified), the cytotoxicity at 10 µM is -154%. As for `CC/N=c1\nc(NCC)nc2n1C(O)(Nc1cccc(C)c1C)CS2` (stereo unspecified), the cytotoxicity at 10 µM came out at 11.5%. Next, `CCn1cc(CN2C[C@@H]3CCCN3C[C@H]2CCSC)cn1`: -25.4%. With `Cc1nc(CN2CCC(N(C)Cc3nnc(C4CC4)n3C)C2)oc1C` (stereo unspecified) the figure was -16.1%; with `CC(C)=CCCC(C)CN1CCC(n2cc(C(=O)NCCO)nn2)CC1` (stereo unspecified), 0.232%.

Turning to `FC(F)(F)COc1cccc(-c2nc3c([nH]2)CCNC3)c1`, the cytotoxicity at 10 µM came out at 4.5%.

Regarding `CCN(CC)c1ncccc1CNCc1ccc(-c2ccn[nH]2)s1`, the cytotoxicity at 10 µM stood at 6.43%. As for `CN1CC2(CCN(Cc3cccnc3)CC2)c2cc(F)ccc21`, the cytotoxicity at 10 µM was determined as 14%. Next, `CCn1ccnc1CN1CCN(c2ccc3nnc(C)n3n2)CC1`: 3.35%; `O=C(c1ccco1)N1C[C@H]2CCCN(Cc3ccncc3)[C@H]2C1`: 0.361%. As for `CC(C)=CCN1CC2(CCN(Cc3cccc(C#N)c3)CC2)CC1=O`, the cytotoxicity at 10 µM is -4.39%. `Cc1ccccc1CNc1nc(O)cc(C2CC(=O)N(C)C2)n1` (stereo unspecified): the cytotoxicity at 10 µM is -0.336%. Regarding `O=C1CO[C@H]2CN(Cc3ccc(C(F)(F)F)cc3)C[C@H]2N1`, the cytotoxicity at 10 µM is -4.63%. With `NC(=O)N1CCC(C(=O)NC2CCc3nccn3C2)CC1` (stereo unspecified) the figure was -2.09%; with `O=C(Cc1csc(-c2ccoc2)n1)NCCCN1CCCCC1`, 12.6%; with `COC(=O)[C@H]1CN(S(C)(=O)=O)CCN1S(C)(=O)=O`, -1.37%. `COC(=O)[C@@H]1CN(C(=O)NC(C)C)CCN1S(=O)(=O)c1ccccc1`: the cytotoxicity at 10 µM was 2.17%. As to `CN1CCc2c(C#N)c(NCCc3ccccc3)n3cnnc3c2C1`, the cytotoxicity at 10 µM stood at 12.4%. On to `O=C(O)CSc1nnc(-c2ccn[nH]2)n1-c1ccccc1C(F)(F)F`, for which the cytotoxicity at 10 µM was -3.85%. `CNC(=O)c1nc(COc2c(C)occc2=O)no1`: the cytotoxicity at 10 µM came out at 3.08%. For the molecule `Cc1cc(C(=O)N2CCc3ncc(CN4CCOCC4)n3CC2)no1`, the cytotoxicity at 10 µM came to 3.76%. For the molecule `COc1cccc(S(=O)(=O)Cc2noc(CC(C)C)n2)c1`, the cytotoxicity at 10 µM stood at 12%. With `CC(C)c1noc(CCCC(=O)N2CCN(S(C)(=O)=O)CC2)n1`, the cytotoxicity at 10 µM was -15.7%. With `O=C1[C@H]2CN(Cc3cccs3)C[C@H]2CN1CCN1CCCC1` the figure was -12.7%. With `Cc1ccc(C(=O)NS(=O)(=O)c2ccccc2C)c(=O)[nH]1` the figure was -8.48%.

In the case of `Cc1ccc2c(n1)N(CC(C)C)CCN(C(=O)Cc1ccccn1)C2`, the cytotoxicity at 10 µM came out at 12.7%. With `Cc1cc(C(=O)NCC2CCS(=O)(=O)C2)ccc1NC(=O)c1ccco1` (stereo unspecified) the figure was 19%; with `Cc1cccc(CN2C(=O)CCC23CCNCC3)n1`, 0.758%.

Consider `Cc1occc1C(=O)NCc1ccc(N2CCCC(C(N)=O)C2)cc1` (stereo unspecified), for which the cytotoxicity at 10 µM stood at 1.49%. With `Cc1c(CNC(=O)C2CCCN2C(=O)C2CC2)oc2ccccc12` (stereo unspecified) the figure was 5.6%; with `O=C(CCCn1ccnc1)NC1CCCN(c2ccccc2Cl)C1` (stereo unspecified), 4.86%; with `CC(COCC(F)(F)F)NC(=O)c1ccc(-c2ccco2)[nH]c1=O` (stereo unspecified), -20.1%. Next, `Cc1nc(CN2CCCC(N(C)Cc3nc(C)c(C)o3)C2)no1` (stereo unspecified): -6.6%. In the case of `Cc1cnn(Cc2ccc(NC(=O)N[C@@H]3C=C[C@H](CO)C3)cc2)c1`, the cytotoxicity at 10 µM was 7.76%. Consider `CCCc1noc(CNC2CCCN(Cc3noc(C4CC4)n3)C2)n1` (stereo unspecified), for which the cytotoxicity at 10 µM was -13.5%.

On to `CCOc1ccc(NC(=O)c2ccc(C#N)cc2C)cc1CO`, for which the cytotoxicity at 10 µM is -4.12%. As to `CC(C)Cc1noc(-c2ccc(NCc3noc(C(C)C)n3)nc2)n1`, the cytotoxicity at 10 µM turned out to be 0.178%.

As for `COc1cc(NC(=O)C2CC(=O)N(c3cccc(F)c3)C2)ncn1` (stereo unspecified), the cytotoxicity at 10 µM was -1.73%. With `CNS(=O)(=O)c1cccc(CNC(=O)c2cc(C)no2)c1` the figure was -10.3%; with `O=C(CSCc1ccncc1)NCC1CCN(C2CC2)C1` (stereo unspecified), 0.224%.

As to `CN(C)C(=O)C1CCC2(CCNCC2)C1` (stereo unspecified), the cytotoxicity at 10 µM was found to be 8.59%.

Take `O=C(O)COc1ccc(Cl)cc1CN1CCC2(CCOCC2)CC1`: the cytotoxicity at 10 µM was -6.55%. For the molecule `COc1cc(Br)c(CNC(C)c2nnc3n2CCC3)cc1OC` (stereo unspecified), the cytotoxicity at 10 µM is -43.2%. With `Cc1cccc(CN2CC[C@H]3C[C@H](C)O[C@@H]3C2)n1` the figure was -78.6%; with `COCC(=O)N1CCO[C@]2(CCC[C@H]2COC)C1`, -97.5%; with `Cc1ccc(N2CCO[C@@H]3CN(Cc4cccc(C)n4)CC[C@@H]3C2)nn1`, 7.67%. With `CCc1nc(CCNC(=O)C2CC2)sc1C`, the cytotoxicity at 10 µM is -14.1%. For the molecule `COCCc1ncc(CNC2(c3ccc(Cl)cc3)CC2)cn1`, the cytotoxicity at 10 µM was -17.3%. On to `O=C1OCCN1Cc1cccc(F)c1C(F)(F)F`, for which the cytotoxicity at 10 µM amounted to 2.61%.

As for `CCc1nnc2n1CCN(C(=O)c1ccc(C)c(S(N)(=O)=O)c1)C2`, the cytotoxicity at 10 µM is -4.55%.

`Cc1oc(-c2ccco2)nc1CC(=O)N1CCN(CC(C)O)CC1` (stereo unspecified): the cytotoxicity at 10 µM was -11.4%.

Regarding `Cc1noc([C@@H]2C[C@H]3CN(Cc4cc(C)on4)C[C@H]3O2)n1`, the cytotoxicity at 10 µM was -9.33%. Consider `CN1CCN2C(=O)N(C3CCCCC3)C[C@H]2C1`, for which the cytotoxicity at 10 µM was -3.1%. With `Cn1ncc2c(N3CC[C@H](O)C3)nc(-c3ccncc3)nc21` the figure was 4.63%. Next, `O=C1COc2cc(C(=O)NS(=O)(=O)c3cccc(Cl)c3)ccc2N1`: -4.01%; `CO[C@H]1COCCN(C(=O)c2ccc(F)cc2)C1`: 0.287%; `O=S1(=O)C[C@@H]2[C@H](C1)N(Cc1cc(Cl)cc(Cl)c1)CCN2CCO`: 0.303%.

For the molecule `CN(Cc1ccc2c(c1)OCCO2)C(=O)Cn1ccccc1=O`, the cytotoxicity at 10 µM was determined as 1.2%.

Turning to `Cc1ccc(-n2nnc(C(=O)NCCS(N)(=O)=O)c2C2CC2)cc1`, the cytotoxicity at 10 µM was -5.21%. For the molecule `CC(NC(=O)Nc1cc(F)ccc1N1CCCCC1)c1nncn1C` (stereo unspecified), the cytotoxicity at 10 µM was -3.36%. Next, `Cc1cc(C(=O)N2CCn3cnc(COCC4CC4)c3C2)no1`: 1.85%; `CN(C)CCN(Cc1ccccc1)C(=O)CN1CCCNC1=O`: 1.42%.
